The results in this text go back to ChEMBL document CHEMBL4330106, “A new class of pentapeptide KISS1 receptor agonists with hypothalamic-pituitary-gonadal axis activation” (Bioorg Med Chem Lett, 2019).

Structures are written as SMILES. Square brackets hold non-standard residues; d marks the D form. Peptide text beside a SMILES is read from it. * marks the point of attachment. Propanoyl(3-indol-3-yl) = O=C(CCc1c[nH]c2ccccc12)*; Propanoyl(3-(4-pyridyl)) = O=C(CCc1ccncc1)*; Arg(Me) = CNC(=N)NCCC[C@H](N)C(=O)O; Hydrocinnamoyl = O=C(CCc1ccccc1)*; Hexanoyl = CCCCCC(=O)*; Bz = O=C(c1ccccc1)*; azaGly = NNC(=O)O

The target of one series is KiSS-1 receptor (Homo sapiens, UniProt Q969F8). The series is described as follows: Agonist activity at human KISS1R expressed in CHO cells assessed as increase in calcium mobilization measured at 2 secs interval for 2 mins by fluo-4 NW dye based FLIPR assay. It is filed as functional, cell-based. The method in brief: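 Ligand-induced Ca2+ rise in CHO cells expressing human KISS1R, read on a fluorometric imaging plate reader (FLIPR); agonist potency reported as EC50 (nM).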

The nature of series [1]: Retention time of the compound by reverse-phase HPLC method. It is filed as physicochemical. The method in brief:
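RP-HPLC on C18 monolith column. Linear gradient of 0.1% TFA water / 0.1% TFA acetonitrile, A/B 95/5 to 35/65 over 10 min, 3.0 mL/min.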

Sequence of KiSS-1 receptor (Q969F8 whole entry): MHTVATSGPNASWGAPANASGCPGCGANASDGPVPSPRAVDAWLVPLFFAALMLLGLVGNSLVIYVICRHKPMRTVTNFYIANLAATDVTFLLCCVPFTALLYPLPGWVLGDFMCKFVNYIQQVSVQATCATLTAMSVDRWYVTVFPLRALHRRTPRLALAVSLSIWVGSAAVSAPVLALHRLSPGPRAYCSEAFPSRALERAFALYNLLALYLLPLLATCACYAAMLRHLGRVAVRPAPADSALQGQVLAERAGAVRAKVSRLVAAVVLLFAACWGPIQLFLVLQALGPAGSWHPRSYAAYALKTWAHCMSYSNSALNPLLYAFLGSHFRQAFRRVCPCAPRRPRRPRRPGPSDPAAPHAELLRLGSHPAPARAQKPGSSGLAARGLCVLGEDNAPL

Turning to `CNC(=N)NCCC[C@H](NC(=O)[C@H](CC(C)C)NC(=O)NNC(=O)[C@H](Cc1ccccc1)NC(=O)C1CC1)C(=O)N[C@@H](Cc1c[nH]c2ccccc12)C(N)=O`, the EC50 at KiSS-1 receptor is 0.028 nM. The Retention_time in series [1] is reported as 5.7 min.

Turning to `CNC(=N)NCCC[C@H](NC(=O)[C@H](CC(C)C)NC(=O)NNC(=O)[C@H](Cc1ccccc1)NC(=O)[C@H](CO)NC(=O)[C@H](CC(N)=O)NC(=O)[C@H](Cc1c[nH]c2ccccc12)NC(C)=O)C(=O)N[C@@H](Cc1ccccc1)C(N)=O` (Ac-WNSF[azaGly]L[Arg(Me)]F-NH2), at KiSS-1 receptor, the EC50 is 2.1 nM. This compound also displayed a Retention_time in series [1] of 5.76 min.

Turning to `CNC(=N)NCCC[C@H](NC(=O)[C@H](CC(C)C)NC(=O)NNC(=O)[C@H](Cc1ccccc1)NC(=O)[C@H](CO)NC(=O)[C@H](CC(N)=O)NC(=O)[C@@H](N)Cc1c[nH]c2ccccc12)C(=O)N[C@@H](Cc1ccccc1)C(N)=O` (H-WNSF[azaGly]L[Arg(Me)]F-NH2), the EC50 on KiSS-1 receptor was 7.7 nM. In series [1], this compound showed a Retention_time of 5.03 min.

Take `CNC(=N)NCCC[C@H](NC(=O)[C@H](CC(C)C)NC(=O)NNC(=O)[C@H](Cc1ccccc1)NC(=O)c1cccnc1)C(=O)N[C@@H](Cc1c[nH]c2ccccc12)C(N)=O`: on KiSS-1 receptor, the EC50 stood at 0.16 nM. Also, in series [1], the Retention_time is 4.69 min.

For `CNC(=N)NCCC[C@H](NC(=O)[C@H](CC(C)C)NC(=O)NNC(=O)[C@H](Cc1ccccc1)NC(=O)C1CCCCC1)C(=O)N[C@@H](Cc1c[nH]c2ccccc12)C(N)=O`, at KiSS-1 receptor, the EC50 was found to be 0.12 nM. In addition, the Retention_time in series [1] was determined as 6.7 min.

Turning to `CNC(=N)NCCC[C@H](NC(=O)[C@H](CC(C)C)NC(=O)NNC(=O)[C@H](Cc1ccccc1)NC(=O)c1ccc[nH]1)C(=O)N[C@@H](Cc1c[nH]c2ccccc12)C(N)=O`, the EC50 at KiSS-1 receptor was 0.23 nM. The same compound displayed a Retention_time in series [1] of 5.91 min.

Regarding `CCC(=O)N[C@@H](Cc1ccccc1)C(=O)NNC(=O)N[C@@H](CC(C)C)C(=O)N[C@@H](CCCNC(=N)NC)C(=O)N[C@@H](Cc1c[nH]c2ccccc12)C(N)=O`, the EC50 at KiSS-1 receptor came to 0.13 nM. Also, in series [1], the Retention_time came out at 5.52 min.

For `CNC(=N)NCCC[C@H](NC(=O)[C@H](CC(C)C)NC(=O)NNC(=O)[C@H](Cc1ccccc1)NC(=O)[C@H](CO)NC(=O)[C@H](CC(N)=O)NC(=O)[C@H](Cc1c[nH]c2ccccc12)NC(=O)[C@H](N)Cc1ccc(O)cc1)C(=O)N[C@@H](Cc1ccccc1)C(N)=O` (H-[dY]WNSF[azaGly]L[Arg(Me)]F-NH2), the EC50 on KiSS-1 receptor is 0.057 nM. In series [1], this compound gave a Retention_time of 5.54 min.

As to `CNC(=N)NCCC[C@H](NC(=O)[C@H](CC(C)C)NC(=O)NNC(=O)[C@H](Cc1ccccc1)NC(=O)c1c[nH]cn1)C(=O)N[C@@H](Cc1c[nH]c2ccccc12)C(N)=O`, the concentration giving a half-maximal response (EC50) at KiSS-1 receptor is 0.24 nM. The Retention_time in series [1] is on record as 4.47 min.

Turning to `CNC(=N)NCCC[C@H](NC(=O)[C@H](CC(C)C)NC(=O)NNC(=O)[C@H](Cc1ccccc1)NC(C)=O)C(=O)N[C@@H](Cc1ccccc1)C(N)=O` (Ac-F[azaGly]L[Arg(Me)]F-NH2), on KiSS-1 receptor, the EC50 came to 0.33 nM. In series [1], this compound had a Retention_time of 5.02 min.

As for `CNC(=N)NCCC[C@H](NC(=O)[C@H](CC(C)C)NC(=O)NNC(=O)[C@H](Cc1ccccc1)NC(=O)[C@H](CO)NC(=O)[C@H](CC(N)=O)NC(=O)CCc1ccccc1)C(=O)N[C@@H](Cc1ccccc1)C(N)=O` (Hydrocinnamoyl-NSF[azaGly]L[Arg(Me)]F-NH2), the EC50 at KiSS-1 receptor is 0.17 nM. Further, in series [1], the Retention_time worked out at 5.9 min.

Consider `CNC(=N)NCCC[C@H](NC(=O)[C@H](CC(C)C)NC(=O)NNC(=O)[C@H](Cc1ccccc1)NC(=O)c1ccoc1)C(=O)N[C@@H](Cc1c[nH]c2ccccc12)C(N)=O`, for which, on KiSS-1 receptor, the EC50 came out at 0.11 nM. The compound also returned a Retention_time in series [1] of 5.88 min.

On to `CNC(=N)NCCC[C@H](NC(=O)[C@H](CC(C)C)NC(=O)NNC(=O)[C@H](Cc1ccccc1)NC(=O)c1ccccc1)C(=O)N[C@@H](Cc1ccccc1)C(N)=O` (Bz-F[azaGly]L[Arg(Me)]F-NH2), for which the EC50 at KiSS-1 receptor is 0.6 nM. The compound further registered a Retention_time in series [1] of 6.21 min.

In the case of `CNC(=N)NCCC[C@H](NC(=O)[C@H](CC(C)C)NC(=O)NNC(=O)[C@H](Cc1ccccc1)NC(=O)CCc1c[nH]c2ccccc12)C(=O)N[C@@H](Cc1c[nH]c2ccccc12)C(N)=O`, the EC50 on KiSS-1 receptor was determined as 0.022 nM. In addition, the Retention_time in series [1] was determined as 6.67 min.

As to `CNC(=N)NCCC[C@H](NC(=O)[C@H](CC(C)C)NC(=O)NNC(=O)[C@H](Cc1ccccc1)NC(=O)[C@H](CO)NC(=O)[C@H](CC(N)=O)NC(=O)CCc1c[nH]c2ccccc12)C(=O)N[C@@H](Cc1ccccc1)C(N)=O` ({Propanoyl(3-indol-3-yl)}-NSF[azaGly]L[Arg(Me)]F-NH2), the EC50 at KiSS-1 receptor was determined as 0.13 nM. For the same compound, in series [1], the Retention_time came to 5.95 min.

In the case of `CNC(=N)NCCC[C@H](NC(=O)[C@H](CC(C)C)NC(=O)NNC(=O)[C@H](Cc1ccccc1)NC(=O)CCc1c[nH]c2ccccc12)C(=O)N[C@@H](Cc1ccccc1)C(N)=O` ({Propanoyl(3-indol-3-yl)}-F[azaGly]L[Arg(Me)]F-NH2), the EC50 on KiSS-1 receptor was 0.62 nM. The same compound yielded a Retention_time in series [1] of 6.58 min.

For `CNC(=N)NCCC[C@H](NC(=O)[C@H](CC(C)C)NC(=O)NNC(=O)[C@H](Cc1ccccc1)NC(=O)C(C)C)C(=O)N[C@@H](Cc1c[nH]c2ccccc12)C(N)=O`, on KiSS-1 receptor, the EC50 amounted to 0.058 nM. The Retention_time in series [1] is given as 5.88 min.

Take `CNC(=N)NCCC[C@H](NC(=O)[C@H](CC(C)C)NC(=O)NNC(=O)[C@H](Cc1ccccc1)NC(=O)Cc1ccccc1)C(=O)N[C@@H](Cc1c[nH]c2ccccc12)C(N)=O`: on KiSS-1 receptor, the EC50 was determined as 0.27 nM. Moreover, the Retention_time in series [1] came out at 6.49 min.

In the case of `CNC(=N)NCCC[C@H](NC(=O)[C@H](CC(C)C)NC(=O)NNC(=O)[C@@H](N)Cc1ccccc1)C(=O)N[C@@H](Cc1ccccc1)C(N)=O` (H-F[azaGly]L[Arg(Me)]F-NH2), the EC50 on KiSS-1 receptor was 130 nM. In addition, the Retention_time in series [1] is listed as 4.29 min.

Consider `CCCCCC(=O)N[C@@H](Cc1ccccc1)C(=O)NNC(=O)N[C@@H](CC(C)C)C(=O)N[C@@H](CCCNC(=N)NC)C(=O)N[C@@H](Cc1ccccc1)C(N)=O` (Hexanoyl-F[azaGly]L[Arg(Me)]F-NH2), for which the EC50 at KiSS-1 receptor worked out at 1.4 nM. The compound also registered a Retention_time in series [1] of 6.66 min.

In the case of `CNC(=N)NCCC[C@H](NC(=O)[C@H](CC(C)C)NC(=O)NNC(=O)[C@H](Cc1ccccc1)NC(=O)[C@H](CO)NC(=O)CCc1c[nH]c2ccccc12)C(=O)N[C@@H](Cc1ccccc1)C(N)=O` ({Propanoyl(3-indol-3-yl)}-SF[azaGly]L[Arg(Me)]F-NH2), at KiSS-1 receptor, the EC50 was 8.2 nM. In addition, in series [1], the Retention_time is given as 6.17 min.

In the case of `CNC(=N)NCCC[C@H](NC(=O)[C@H](CC(C)C)NC(=O)NNC(=O)[C@H](Cc1ccccc1)NC(=O)c1ccccn1)C(=O)N[C@@H](Cc1c[nH]c2ccccc12)C(N)=O`, the EC50 at KiSS-1 receptor was determined as 0.037 nM. In series [1], this compound yielded a Retention_time of 6.02 min.

For the compound `CNC(=N)NCCC[C@H](NC(=O)[C@H](CC(C)C)NC(=O)NNC(=O)[C@H](Cc1ccccc1)NC(=O)[C@H](CO)NC(=O)[C@H](CC(N)=O)NC(=O)CCc1ccncc1)C(=O)N[C@@H](Cc1ccccc1)C(N)=O` ({Propanoyl(3-(4-pyridyl))}-NSF[azaGly]L[Arg(Me)]F-NH2), at KiSS-1 receptor, the half-maximal effective concentration (EC50) came to 1.5 nM. Also, in series [1], the Retention_time came out at 4.51 min.

In general, EC50 refers to the concentration giving half of the maximal effect.
